Screening results from PubChem.
Only some compounds are listed: those with a hit (about 2.1% of all), similar ones and a draw of the others.
EBNA-1 inh – blocks EBNA-1 binding to DNA. EBNA-1 DNA binding, fluorescence polarization. inhibition, % at 14.8 µM. 0.34% of 300,000 active. AID 1950; in the data active = inhibition above about 28%
ZTA DNA inh – counter-screen for EBNA-1 inhibitors: inhibitors of Epstein-Barr virus ZTA | inhibition, % at 11 µM | ZTA-DNA binding, fluorescence polarization | 0.15% of 320,000 active | P03206; in the data active = inhibition above about 33%
PABP FP inh – PABP-poly(A) binding inhibition. P11940. PABP-poly(A) RNA binding, fluorescence polarization. inhibition, % at 35 µM. 1% of 290,000 active. AID 2014;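 note: calls also rest on retests at 20 µM and on dose response follow-up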
MLLE-PAM2 inh – blocks PAM2 peptide binding to the PABP1 MLLE domain; 0.36% of 360,000 active; inhibition, % at 20 µM; GST-MLLE / FITC-PAM2 fluorescence polarization; P11940; in the data active = inhibition above about 35%, passing the limit was not always enough
eIF4H inh – inhibitors of RNA binding by human eIF4H; 0.94% of 290,000 active; Q15056; inhibition, % at 35 µM; eIF4H fluorescence polarization binding assay;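 note: calls also rest on retests at 20 µM and on dose response follow-up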
NS3 helicase inh – inhibitors of Hepatitis C virus NS3 helicase; inhibition, % at 10.9 µM; 0.56% of 290,000 active; NS3 helicase DNA unwinding, Cy5 molecular beacon fluorescence;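 active = inhibition above the mean of all tested compounds plus 3 SD, set per campaign, cut at about 35% in these data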
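Compound dosing – single dose, 10.9 µM nominal final, DMSO 0.8% final · System – NS3 helicase fragment of HCV · Buffer or medium – MOPS pH 6.5, MgCl2, DTT, Tween20, BSA · Signal – Cy5 beacon fluorescence read at start and 1 h · Also added – annealed dual-labelled DNA beacon duplex, ATP-started · Schedule – 1 h at 25 °C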
NS3 helicase cf – HCV NS3 helicase inhibition, confirmation assay; shares compounds with NS3 helicase inh; NS3 helicase DNA unwinding, Cy5 molecular beacon fluorescence; inhibition, % at 10.9 µM; 31% of 1,600 active; AID 1943;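 active = inhibition above the mean of all tested compounds plus 3 SD, cutoff set per campaign, cut at about 36% in these data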
FID counter trip – intercalator displacement, NS3 helicase counter-screen | inhibition, % at 7.9 µM | AID 1945 | shares compounds with NS3 helicase inh | 4% of 1,600 active | DNA fluorescent intercalator displacement, fluorescence; in the data active = inhibition above about 37%;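 note: higher means more displacement of ethidium bromide from the DNA hairpin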
FID counter DR – counter-screen for HCV NS3 helicase inhibitors: DNA intercalator displacement dose response; shares compounds with NS3 helicase inh; fluorescent intercalator displacement from DNA, fluorescence; IC50, µM; 120 tested, under 10 active
Numbers stand for hits; – = inactive; ? = inconclusive; · = not tested or not shown; + = active, no number. Unless noted, the rule behind the calls is not given here.

SMILES	EBNA-1 inh	ZTA DNA inh	PABP FP inh	MLLE-PAM2 inh	eIF4H inh	NS3 helicase inh	NS3 helicase cf	FID counter trip	others
CN(C(=O)COC(=O)CNC(=O)CNC(=O)c1ccc(Cl)cc1Cl)c1ccccc1	–	–	–	–	–	–	·	·
Cc1ccc(NC(=O)C2CCN(S(=O)(=O)c3ccc4c(c3)NC(=O)C(C)S4)CC2)c(Cl)c1 (configuration not stated)	–	–	–	–	–	–	·	·
Cc1cc(C)c[n+](-c2[nH]c(=O)sc2/C=N/N=C(\[O-])c2cccnc2)c1	–	–	–	36	–	36	–	–
Cc1ccc(C(=O)O)cc1-c1ccc(/C=C2\SC(=O)N(CC(=O)Nc3ccccc3)C2=O)o1	–	–	–	–	–	38	78	–	FID counter DR=–
Cc1nc([N+](=O)[O-])cn1CC(O)c1ccc(-c2ccccc2)cc1 (configuration not stated)	–	–	–	–	–	45	–	–
Cc1ccc(C(=O)NNC(=O)C2CCN(c3nc(C)cc(C)n3)CC2)cc1	–	–	–	–	–	–	·	·
Cc1cc(OCc2nn[nH]n2)c2c(C)c(Cc3ccccc3)c(=O)oc2c1	–	–	–	–	–	69	62	–
CCC1Cc2c(nc(N)c3c(N)nc(N4CCOCC4)c(C#N)c23)O1 (configuration not stated)	–	–	–	–	–	–	·	·
Nc1ccc(O)cc1C(=O)OCC(=O)c1ccc(C2CCCCC2)cc1	–	–	+	–	93	59	–	–
O=C(NNC(=S)NC1CCCCC1)c1sc2ccccc2c1Cl	–	–	–	–	–	48.0	45.6	–
COc1cc(C2C(C(=O)c3ccc(C)o3)=C(O)C(=O)N2c2cc(C)on2)ccc1OCc1ccccc1 (configuration not stated)	–	–	–	–	–	84	188	–	FID counter DR=–
COC(=O)/C(C#N)=C/c1ccc(-c2ccc(S(N)(=O)=O)cc2)o1	–	–	–	–	–	–	·	·
Cc1cc(C=O)c(C)n1-c1cc(C(=O)O)cc(C(=O)O)c1	–	–	–	–	–	–	·	·
COc1cc(/C=N/NC(=O)[C@H](Cc2c[nH]c3ccccc23)NC(=O)OCC(C)C)cc([N+](=O)[O-])c1O	–	–	–	–	–	50	59	–
C[C@@H](CSc1ccccc1)CN1CC[C@H](O)CCC1=O	–	–	–	–	–	44	–	–
O=C(CCl)Nc1nc(-c2ccco2)c(-c2ccco2)s1	–	–	–	–	–	61	63	–	FID counter DR=–
Cc1cc(C(=O)OCC(=O)Nc2cc(S(=O)(=O)N3CCOCC3)ccc2Cl)c(C)o1	–	–	–	–	–	–	·	·
COC(=O)c1ccc(C2C(C(=O)c3cc4ccccc4o3)=C(O)C(=O)N2c2cc(C)on2)cc1 (configuration not stated)	–	–	46	–	?	51	93	–
Cc1ccc(C(=O)c2c(C)oc3c2C(=O)C(=O)c2ccccc2-3)cc1	–	–	–	–	–	36	–	–
Cc1ccc(/C=C/C(=O)Nc2cccc(S(=O)(=O)N3CCOCC3)c2)o1	–	–	–	–	–	48	–	–
COc1cccc(OCc2nc3c4cnn(-c5ccccc5)c4ncn3n2)c1	–	–	–	–	–	–	·	·
Cc1ccc(C23CC4CC(CC(C(=O)OCC(=O)N(C)C)(C4)C2)C3)cc1	–	–	–	–	–	–	·	·
CC(C)C[C@H](N)C(=O)N1CCC(C(=O)N[C@H](C(=O)NC(C)c2ccccc2)C(C)C)CC1 (some centres not stated)	–	–	–	–	–	–	·	·
O=C(CCCCCNc1nc(=S)[nH]c2ccccc12)NCCc1c[nH]c2ccccc12	–	–	–	–	–	–	·	·
O=C1OC(c2ccc(F)cc2)=C/C1=C\c1ccc([N+](=O)[O-])o1	–	–	–	·	?	45	42	–
O=C(NCCCn1ccnc1)c1csc2ccccc12	–	–	–	–	–	–	·	·
CC[C@@H](C)[C@H](NC(=O)Cc1c(C)c2cc3c(C)c(C)oc3c(C)c2oc1=O)C(=O)O	–	–	–	–	–	49	75	–
CCc1ccc(-n2c(SCC(=O)N3Cc4ccccc4CC3C(=O)O)nnc2-c2ccncc2)cc1 (configuration not stated)	–	–	–	–	–	42	–	–
O=C(CCCSc1ccccc1)Nc1nc(-c2ccco2)c(-c2ccco2)s1	–	–	–	–	96	92	69	–	FID counter DR=–
